# Laboratory results from ChEMBL document CHEMBL1127574, “Design and synthesis of ellipticinium salts and 1,2-dihydroellipticines with high selectivities against human CNS cancers in vitro” (1994).
# Columns and labels:
# Assay type in all cases: functional
# CCRF-CEM [1] = assay: Tested in vitro for cytotoxicity in CCRF-CEM cell line of Leukemia; conditions: Homo sapiens, read-out: Log TGI (converted)
# Outline: (§1)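 Compounds dissolved in DMSO, then diluted 500-fold into aqueous medium. The resulting aqueous solutions or suspensions were added to the cultured human tumour cell lines, and the cells were exposed for 48 h. Growth was read colorimetrically in one of two ways: a metabolic assay in which viable cells reduce a tetrazolium salt to a formazan dye, or a protein stain for total cellular protein.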
# HOP-92 = assay: Tested in vitro for cytotoxicity in HOP-92 cell line of Non-Small Cell Lung Cancer; conditions: Homo sapiens, read-out: Log TGI (converted); outline: as §1
# HCT-116 = assay: Tested in vitro for cytotoxicity in HCT116 cell line of Colon Cancer; conditions: Homo sapiens, read-out: Log TGI (converted); outline: as §1
# COLO 205 [2] = assay: Tested in vitro for cytotoxicity in COLO 205 cell lines; conditions: Homo sapiens; outline: as §1
# NCI-H522 = assay: Tested in vitro for cytotoxicity in NCI-H522 cell line of Non-Small Cell Lung Cancer; conditions: Homo sapiens, read-out: Log TGI (converted); outline: as §1
# HT-29 = assay: Tested in vitro for cytotoxicity in HT-29 cell line of Colon Cancer; conditions: Homo sapiens, read-out: Log TGI (converted); outline: as §1
# RPMI-8226 = assay: Tested in vitro for cytotoxicity in RPMI-8226 cell line of Leukemia; conditions: Homo sapiens, read-out: Log TGI (converted); outline: as §1
# M14 = assay: Tested in vitro for cytotoxicity in M14 cell line of Melanoma; conditions: Homo sapiens, read-out: Log TGI (converted); outline: as §1
# LOX IMVI = assay: Tested in vitro for cytotoxicity in LOX IMVI cell line of Melanoma; conditions: Homo sapiens, read-out: Log TGI (converted); outline: as §1
# SF-295 = assay: Tested in vitro for cytotoxicity in SF-295 cell line of CNS Cancer; conditions: Homo sapiens, read-out: Log TGI (converted); outline: as §1
# CCRF-CEM [3] = assay: Tested in vitro for cytotoxicity in CCRF-CEM cell lines; conditions: Homo sapiens; outline: as §1
# SNB-19 = assay: Tested in vitro for cytotoxicity in SNB-19 cell line of CNS Cancer; conditions: Homo sapiens, read-out: Log TGI (converted)
# Outline: (§2)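 Compound DMSO solutions diluted 500-fold into aqueous medium; the resulting solutions or suspensions were added to cultured human tumor cells for 48 h. Growth was read colorimetrically, either by tetrazolium reduction to formazan by viable cells or by a protein stain for total cellular protein.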
# DMS-114 = assay: Tested in vitro for cytotoxicity in DMS114 cell line of Small Cell Lung Cancer; conditions: Homo sapiens, read-out: Log TGI (converted); outline: as §1
# IGROV-1 = assay: Tested in vitro for cytotoxicity in IGROV1 cell line of Ovarian Cancer; conditions: Homo sapiens, read-out: Log TGI (converted); outline: as §1
# HCT-15 = assay: Tested in vitro for cytotoxicity in HCT-15 cell line of Colon Cancer; conditions: Homo sapiens, read-out: Log TGI (converted); outline: as §1
# SNB-75 = assay: Tested in vitro for cytotoxicity in SNB-75 cell line of CNS Cancer; conditions: Homo sapiens, read-out: Log TGI (converted)
# Outline: (§3)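 Compounds dissolved in DMSO and diluted 500-fold into aqueous medium; aliquots of the resulting solutions or suspensions added to cultured human tumor cells for 48 h. Growth read colorimetrically, either by tetrazolium reduction to formazan by viable cells or by protein staining of total cellular protein.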
# COLO 205 [4] = assay: Tested in vitro for cytotoxicity in COLO 205 cell line of Colon Cancer; conditions: Homo sapiens, read-out: Log TGI (converted); outline: as §1
# DMS-273 = assay: Tested in vitro for cytotoxicity in DMS273 cell line of Small Cell Lung Cancer; conditions: Homo sapiens, read-out: Log TGI (converted); outline: as §1
# NCI-H23 = assay: Tested in vitro for cytotoxicity in NCI-H23 cell line of Non-Small Cell Lung Cancer; conditions: Homo sapiens, read-out: Log TGI (converted); outline: as §1
# OVCAR-3 = assay: Tested in vitro for cytotoxicity in OVCAR-3 cell line of Ovarian Cancer; conditions: Homo sapiens, read-out: Log TGI (converted); outline: as §2
# Malme-3M = assay: Tested in vitro for cytotoxicity in MALME-3M cell line of Melanoma; conditions: Homo sapiens, read-out: Log TGI (converted); outline: as §1
# K562 = assay: Tested in vitro for cytotoxicity in K-562 cell line of Leukemia; conditions: Homo sapiens, read-out: Log TGI (converted); outline: as §1
# EKVX = assay: Tested in vitro for cytotoxicity in EKVX cell line of Non-Small Cell Lung Cancer; conditions: Homo sapiens, read-out: Log TGI (converted); outline: as §2
# OVCAR-5 = assay: Tested in vitro for cytotoxicity in OVCAR-5 cell line of Ovarian Cancer; conditions: Homo sapiens, read-out: Log TGI (converted); outline: as §1
# HCC 2998 = assay: Tested in vitro for cytotoxicity in HCC2998 cell line of Colon Cancer; conditions: Homo sapiens, read-out: Log TGI (converted); outline: as §1
# A549 = assay: Tested in vitro for cytotoxicity in A549/ATCC cell line of Non-Small Cell Lung Cancer; conditions: Homo sapiens, read-out: Log TGI (converted); outline: as §1
# SF-268 = assay: Tested in vitro for cytotoxicity in SF-268 cell line of CNS cancer; conditions: Homo sapiens, read-out: Log TGI (converted); outline: as §1
# KM12 = assay: Tested in vitro for cytotoxicity in KM12 cell line of Colon Cancer; conditions: Homo sapiens, read-out: Log TGI (converted); outline: as §1
# UO-31 = assay: Tested in vitro for cytotoxicity in UO-31 cell line of Renal cancer; conditions: Homo sapiens, read-out: Log TGI (converted); outline: as §3
# A498 = assay: Tested in vitro for cytotoxicity in A498 cell line of Renal cancer; conditions: Homo sapiens, read-out: Log TGI (converted); outline: as §1
# TK-10 = assay: Tested in vitro for cytotoxicity in TK-10 cell line of Renal cancer; conditions: Homo sapiens, read-out: Log TGI (converted); outline: as §3
compound,measurement,setting,value
COc1ccc2[nH]c3c(C)c4cc[n+](C)cc4c(C)c3c2c1,TGI,CCRF-CEM [1],> 100 µM
same,TGI,HOP-92,79.4 µM
same,TGI,HCT-116,> 100 µM
same,GI50,COLO 205 [2],2.4 µM
same,TGI,NCI-H522,7.94 µM
same,TGI,HT-29,> 100 µM
same,TGI,RPMI-8226,> 100 µM
same,TGI,M14,> 100 µM
same,TGI,LOX IMVI,> 100 µM
same,TGI,SF-295,6.31 µM
same,GI50,CCRF-CEM [3],4.22 µM
same,TGI,SNB-19,10 µM
same,TGI,DMS-114,6.31 µM
same,TGI,IGROV-1,> 100 µM
same,TGI,HCT-15,> 100 µM
same,TGI,SNB-75,3.16 µM
same,TGI,COLO 205 [4],39.8 µM
same,TGI,DMS-273,63.1 µM
same,TGI,NCI-H23,10 µM
same,TGI,OVCAR-3,100 µM
same,TGI,Malme-3M,25.1 µM
same,TGI,K562,> 100 µM
same,TGI,EKVX,25.1 µM
same,TGI,OVCAR-5,> 100 µM
same,TGI,HCC 2998,63.1 µM
same,TGI,A549,> 100 µM
same,TGI,SF-268,5.01 µM
same,TGI,KM12,25.1 µM
same,TGI,UO-31,> 100 µM
same,TGI,A498,> 100 µM
same,TGI,TK-10,> 100 µM
